Experimental data: PMC7439260 (ACS Omega, 2020)
Counter-ions that a name gives are not always drawn. Where a SMILES comes first, the peptide text is derived from it. [ ]: non-standard residue; d: D form. Hyp = O=C(O)[C@@H]1C[C@@H](O)CN1

Legend:
bleeding time = test: Tail bleeding assay; assay type: in vivo, ICR mice; conditions: mice, n = 10; for Bleeding time (BT): 100 μmol/kg b.w. oral, tail cut 3 mm, saline 37 °C, maximum 900 s; for Effect on bleeding time (BT) (in words): doses of 300 and 400 μmol/kg b.w. oral
[1] = tested on: human platelet aggregation; conditions: at 1 mg/mL; cited from earlier work
[2] = tested on: platelet aggregation induced by ADP; conditions: read-out: IC50 of antiplatelet activity induced by ADP; cited from earlier work
thymus and spleen = test: Thymus index and spleen index; assay type: in vivo, ICR mice; conditions: oral administration at doses of 300 or 450 μmol/kg b.w.; mice
Method in brief: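 The same orally dosed ICR mice (300 or 450 μmol/kg b.w. peptide, saline vehicle) were weighed and sacrificed after the tail-bleeding test. Thymus and spleen were excised, washed in PBS, blotted and weighed. Indices were computed as organ weight / body weight (mg/g). Gross appearance of the organs was checked for atrophy, hyperplasia or swelling.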

[3] = tested on: platelet aggregation induced by ADP; test: Inhibition of ADP-induced platelet aggregation in vitro; assay type: cell-based, rat; conditions: data not shown
Method in brief: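 Rat aortic blood was anticoagulated with sodium citrate (1:9, v/v) and spun at 50 × g for 10 min to give PRP. A further 750 × g, 10 min spin gave PPP, used to dilute PRP to 2–3 × 10^8. PRP was preincubated with buffer or peptide for 5 min at 37 °C, then ADP (0.1 mM) was added. Aggregation at 5 min was read on an aggregometer. Inhibition % was calculated versus the buffer control, and IC50 was derived by curve fitting.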

For `COC(=O)[C@H](c1ccccc1Cl)N1CCc2sccc2C1` [clopidogrel, clopidogrel hydrogen sulfate, reference compound], the “Bleeding time (BT)” value (bleeding time) was > 15 min.
In the case of LTFPRIVFVLG, the “Inhibition of platelet aggregation” value [1] is given as 76.69%.
In the case of SSGE, the IC50 [2] is given as 480 µM.
In the case of `N[C@@H](CC(=O)O)C(=O)N[C@@H](CCC(=O)O)C(=O)NCC(=O)N1CCC[C@H]1C(=O)O` [DEGP, Asp-Glu-Gly-Pro] (H-DEGP-OH), the “Effect on bleeding time (BT) (in words)” value (bleeding time) is reported as “no significant increase in BT” and the “Acute toxicological effects (in words)” value (thymus and spleen) is reported as “no acute toxicological effects”.
For `O=C(O)CC[C@H](NC(=O)CNC(=O)[C@@H]1C[C@@H](O)CN1)C(=O)N[C@@H](Cc1ccccc1)C(=O)NCC(=O)O` [OGEFG, Hyp-Gly-Glu-Phe-Gly] (H-[Hyp]GEFG-OH), the “Effect on bleeding time (BT) (in words)” value (bleeding time) was “no significant increase in BT” and the “Acute toxicological effects (in words)” value (thymus and spleen) was “no acute toxicological effects”.
For `CC(=O)Oc1ccccc1C(=O)O` [aspirin, Aspirin, reference compound], the “Bleeding time (BT)” value (bleeding time) was 5.345 min.
For VFPQ, the “Activity against ADP-induced platelet aggregation (in words)” value [3] was “poor activities”.
